Measurements taken from ChEMBL document CHEMBL1629686, “Substrate selectivity and a novel role in inhibitor discrimination by residue 237 in the KPC-2 beta-lactamase” (Antimicrob Agents Chemother, 2010).
In brackets after ≈: the same amount, converted by molar mass.

How the values were obtained:
[1] = system: Klebsiella pneumoniae; assay: Ratio of Kcat/Km for Klebsiella pneumoniae 1534 beta-lactamase KPC-2 T237A mutant by spectrophotometric analysis
Procedure, shortened: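 Purified KPC-2 variant enzymes (periplasmic lysate from E. coli, preparative isoelectric focusing). Hydrolysis followed by diode-array spectrophotometry in 10 mM PBS, pH 7.4, room temperature. Enzyme at 10 nM with substrate in molar excess for pseudo-first-order conditions. Vmax and Km came from a nonlinear least-squares Michaelis-Menten fit.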

[2] = system: Klebsiella pneumoniae; assay: Selectivity index, Ratio of Kcat/Km for Klebsiella pneumoniae 1534 beta-lactamase KPC-2 T237S mutant to ratio of Kcat/Km for Klebsiella pneumoniae 1534 beta-lactamase KPC-2 by spectrophotometric analysis
Procedure, shortened: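 Kinetics used purified enzymes in 10 mM PBS, pH 7.4, room temperature, with 10 nM enzyme and substrate in excess. Km and Vmax came from a Michaelis-Menten fit. kcat/Km of the variant was compared with wild type as ΔΔG = −RT ln of the kcat/Km ratio.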

[3] = system: Klebsiella pneumoniae; assay: Antimicrobial activity against Klebsiella pneumoniae 1534 expressing beta-lactamase KPC-2 by agar dilution method; type: functional
Procedure, shortened: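 MICs were determined by LB agar dilution following CLSI criteria, with a Steers replicator. […] Piperacillin-tazobactam was kept at an 8:1 ratio.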

[4] = system: Escherichia coli; assay: Antimicrobial activity against Escherichia coli DH10B harboring plasmid pBR322-catI carrying beta-lactamase KPC-2 by agar dilution method; type: functional; conditions: K-12 DH10B
Procedure, shortened: (§1)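 LB agar dilution MICs followed CLSI criteria, with inocula applied by Steers replicator. […] Piperacillin-tazobactam was tested at an 8:1 ratio. Wild-type and mutant blaKPC-2 were carried on pBC SK(+), or wild type on pBR322-catI, in E. coli DH10B.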

[5] = system: Escherichia coli; assay: Antimicrobial activity against Escherichia coli DH10B harboring plasmid pBC SK(+) carrying wild type beta-lactamase KPC-2 by agar dilution method; type: functional; conditions: K-12 DH10B; procedure, shortened: as §1
[6] = system: Escherichia coli; assay: Antimicrobial activity against Escherichia coli DH10B harboring beta-lactamase KPC-2 T237A mutant by agar dilution method; type: functional; conditions: K-12 DH10B; procedure, shortened: as §1
[7] = system: Escherichia coli; assay: Antimicrobial activity against Escherichia coli DH10B harboring beta-lactamase KPC-2 T237G mutant by agar dilution method; type: functional; conditions: K-12 DH10B; procedure, shortened: as §1
[8] = system: Escherichia coli; assay: Antimicrobial activity against Escherichia coli DH10B harboring beta-lactamase KPC-2 T237I mutant by agar dilution method; type: functional; conditions: K-12 DH10B; procedure, shortened: as §1
[9] = system: Escherichia coli; assay: Antimicrobial activity against Escherichia coli DH10B harboring beta-lactamase KPC-2 T237I mutant by agar dilution method in presence of beta-lactamase inhibitor Tazobactam; type: functional; conditions: K-12 DH10B
Procedure, shortened: (§2)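 LB agar dilution MICs by CLSI criteria, inoculated with a Steers replicator. […] Strains were E. coli DH10B with or without pBC SK(+) carrying wild-type blaKPC-2 or a position 237 variant.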

[10] = system: Escherichia coli; assay: Antimicrobial activity against Escherichia coli DH10B harboring beta-lactamase KPC-2 T237L mutant by agar dilution method; type: functional; conditions: K-12 DH10B; procedure, shortened: as §1
[11] = system: Escherichia coli; assay: Antimicrobial activity against Escherichia coli DH10B harboring beta-lactamase KPC-2 T237L mutant by agar dilution method in presence of beta-lactamase inhibitor Tazobactam; type: functional; conditions: K-12 DH10B; procedure, shortened: as §2
[12] = system: Escherichia coli; assay: Antimicrobial activity against Escherichia coli DH10B harboring beta-lactamase KPC-2 T237M mutant by agar dilution method; type: functional; conditions: K-12 DH10B; procedure, shortened: as §1
[13] = system: Escherichia coli; assay: Antimicrobial activity against Escherichia coli DH10B harboring beta-lactamase KPC-2 T237V mutant by agar dilution method; type: functional; conditions: K-12 DH10B; procedure, shortened: as §1
[14] = system: Escherichia coli; assay: Antimicrobial activity against Escherichia coli DH10B harboring beta-lactamase KPC-2 T237F mutant by agar dilution method; type: functional; conditions: K-12 DH10B; procedure, shortened: as §1
[15] = system: Escherichia coli; assay: Antimicrobial activity against Escherichia coli DH10B harboring beta-lactamase KPC-2 T237W mutant by agar dilution method; type: functional; conditions: K-12 DH10B; procedure, shortened: as §1
[16] = system: Escherichia coli; assay: Antimicrobial activity against Escherichia coli DH10B harboring beta-lactamase KPC-2 T237Y mutant by agar dilution method; type: functional; conditions: K-12 DH10B; procedure, shortened: as §1
[17] = system: Escherichia coli; assay: Antimicrobial activity against Escherichia coli DH10B harboring beta-lactamase KPC-2 T237Y mutant by agar dilution method in presence of beta-lactamase inhibitor Tazobactam; type: functional; conditions: K-12 DH10B; procedure, shortened: as §2
[18] = system: Escherichia coli; assay: Antimicrobial activity against Escherichia coli DH10B harboring beta-lactamase KPC-2 T237C mutant by agar dilution method; type: functional; conditions: K-12 DH10B; procedure, shortened: as §1
[19] = system: Escherichia coli; assay: Antimicrobial activity against Escherichia coli DH10B harboring beta-lactamase KPC-2 T237N mutant by agar dilution method; type: functional; conditions: K-12 DH10B; procedure, shortened: as §1
[20] = system: Escherichia coli; assay: Antimicrobial activity against Escherichia coli DH10B harboring beta-lactamase KPC-2 T237P mutant by agar dilution method; type: functional; conditions: K-12 DH10B; procedure, shortened: as §1
[21] = system: Escherichia coli; assay: Antimicrobial activity against Escherichia coli DH10B harboring beta-lactamase KPC-2 T237Q mutant by agar dilution method; type: functional; conditions: K-12 DH10B; procedure, shortened: as §1
[22] = system: Escherichia coli; assay: Antimicrobial activity against Escherichia coli DH10B harboring beta-lactamase KPC-2 T237S mutant by agar dilution method; type: functional; conditions: K-12 DH10B; procedure, shortened: as §1
[23] = system: Escherichia coli; assay: Antimicrobial activity against Escherichia coli DH10B harboring beta-lactamase KPC-2 T237S mutant by agar dilution method in presence of beta-lactamase inhibitor Tazobactam; type: functional; conditions: K-12 DH10B; procedure, shortened: as §2
[24] = system: Escherichia coli; assay: Antimicrobial activity against Escherichia coli DH10B harboring beta-lactamase KPC-2 T237D mutant by agar dilution method; type: functional; conditions: K-12 DH10B; procedure, shortened: as §1
[25] = system: Escherichia coli; assay: Antimicrobial activity against Escherichia coli DH10B harboring beta-lactamase KPC-2 T237E mutant by agar dilution method; type: functional; conditions: K-12 DH10B; procedure, shortened: as §1
[26] = system: Escherichia coli; assay: Antimicrobial activity against Escherichia coli DH10B harboring beta-lactamase KPC-2 T237H mutant by agar dilution method; type: functional; conditions: K-12 DH10B; procedure, shortened: as §1
[27] = system: Escherichia coli; assay: Antimicrobial activity against Escherichia coli DH10B harboring beta-lactamase KPC-2 T237K mutant by agar dilution method; type: functional; conditions: K-12 DH10B; procedure, shortened: as §1
[28] = system: Escherichia coli; assay: Antimicrobial activity against Escherichia coli DH10B harboring beta-lactamase KPC-2 T237R mutant by agar dilution method; type: functional; conditions: K-12 DH10B; procedure, shortened: as §1
[29] = system: Escherichia coli; assay: Antimicrobial activity against Escherichia coli DH10B by agar dilution method; type: functional; conditions: K-12 DH10B; procedure, shortened: as §1
[30] = system: Escherichia coli; assay: Antimicrobial activity against Escherichia coli DH10B harboring plasmid […] by agar dilution method; type: functional; conditions: K-12 DH10B; procedure, shortened: as §1
[31] = system: Escherichia coli; assay: Antimicrobial activity against Escherichia coli DH10B harboring plasmid pBC SK(+) carrying wild type beta-lactamase KPC-2 by agar dilution method in presence of beta-lactamase inhibitor Sulbactam; type: functional; conditions: K-12 DH10B
Procedure, shortened: (§3)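 LB agar dilution MICs by CLSI criteria, applied with a Steers replicator. […] Hosts were E. coli DH10B carrying pBC SK(+) with wild-type blaKPC-2 or a position 237 variant.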

[32] = system: Escherichia coli; assay: Antimicrobial activity against Escherichia coli DH10B harboring beta-lactamase KPC-2 T237M mutant by agar dilution method in presence of beta-lactamase inhibitor Sulbactam; type: functional; conditions: K-12 DH10B; procedure, shortened: as §3
[33] = system: Escherichia coli; assay: Antimicrobial activity against Escherichia coli DH10B harboring beta-lactamase KPC-2 T237N mutant by agar dilution method in presence of beta-lactamase inhibitor clavulanic acid; type: functional; conditions: K-12 DH10B; procedure, shortened: as §3
[34] = system: Escherichia coli; assay: Antimicrobial activity against Escherichia coli DH10B harboring beta-lactamase KPC-2 T237P mutant by agar dilution method in presence of beta-lactamase inhibitor Sulbactam; type: functional; conditions: K-12 DH10B
Procedure, shortened: (§4)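 LB agar dilution MICs per CLSI criteria, inoculated with a Steers replicator. […] Strains: E. coli DH10B alone, DH10B carrying empty pBC SK(+), or DH10B carrying pBC SK(+)-blaKPC-2 position 237 variants made by site-saturation mutagenesis and confirmed by sequencing. Plasmid selection used 20 mg/liter chloramphenicol.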

[35] = system: Escherichia coli; assay: Antimicrobial activity against Escherichia coli DH10B harboring plasmid […] by agar dilution method in presence of beta-lactamase inhibitor clavulanic acid; type: functional; conditions: K-12 DH10B; procedure, shortened: as §4
[36] = system: Klebsiella pneumoniae; assay: microbe, parasite or virus in culture; conditions: 1534

| Structure (SMILES) | MIC [3] [µg/mL] | MIC [4] [µg/mL] | MIC [5] [µg/mL] | MIC [6] [µg/mL] | MIC [7] [µg/mL] | MIC [8] [µg/mL] | MIC [10] [µg/mL] | MIC [12] [µg/mL] | MIC [13] [µg/mL] | MIC [14] [µg/mL] | MIC [15] [µg/mL] | MIC [16] [µg/mL] | MIC [18] [µg/mL] | MIC [19] [µg/mL] | MIC [20] [µg/mL] | MIC [21] [µg/mL] | MIC [22] [µg/mL] | MIC [24] [µg/mL] | MIC [25] [µg/mL] | MIC [26] [µg/mL] | further results |
| --- | --- | --- | --- | --- | --- | --- | --- | --- | --- | --- | --- | --- | --- | --- | --- | --- | --- | --- | --- | --- | --- |
| CCN1CCN(C(=O)N[C@@H](C(=O)N[C@@H]2C(=O)N3[C@@H]2SC(C)(C)[C@@H]3C(=O)O)c2ccccc2)C(=O)C1=O [PIPERACILLIN] | 1020 (≈ 1980 µM) | 1020 (≈ 1980 µM) | 128 (≈ 247 µM) | 64 (≈ 124 µM) | 16 (≈ 30.9 µM) | 8 (≈ 15.5 µM) | 16 (≈ 30.9 µM) | 32 (≈ 61.8 µM) | 16 (≈ 30.9 µM) | 4 (≈ 7.73 µM) | 8 (≈ 15.5 µM) | 4 (≈ 7.73 µM) | 4 (≈ 7.73 µM) | 8 (≈ 15.5 µM) | 1 (≈ 1.93 µM) | 64 (≈ 124 µM) | 128 (≈ 247 µM) | 4 (≈ 7.73 µM) | 8 (≈ 15.5 µM) | 8 (≈ 15.5 µM) | kcat/Km [1]: 3.5e+06 M⁻¹ s⁻¹; fold change (FC) [2]: 2.7; MIC [9]: 1 µg/mL; MIC [11]: 2 µg/mL; MIC [17]: 0.5 µg/mL; MIC [23]: 8 µg/mL; MIC [27]: 1 µg/mL (≈ 1.93 µM); MIC [28]: 4 µg/mL (≈ 7.73 µM); MIC [29]: 2 µg/mL (≈ 3.86 µM); MIC [30]: 2 µg/mL (≈ 3.86 µM) |
| CC1(C)S[C@@H]2[C@H](NC(=O)[C@H](N)c3ccccc3)C(=O)N2[C@H]1C(=O)O [AMPICILLIN] | 8190 (≈ 23400 µM) | 4100 (≈ 11700 µM) | 256 (≈ 733 µM) | 256 (≈ 733 µM) | 128 (≈ 366 µM) | 64 (≈ 183 µM) | 64 (≈ 183 µM) | 128 (≈ 366 µM) | 128 (≈ 366 µM) | 16 (≈ 45.8 µM) | 16 (≈ 45.8 µM) | 16 (≈ 45.8 µM) | 4 (≈ 11.4 µM) | 32 (≈ 91.6 µM) | 1 (≈ 2.86 µM) | 256 (≈ 733 µM) | 512 (≈ 1470 µM) | 16 (≈ 45.8 µM) | 32 (≈ 91.6 µM) | 64 (≈ 183 µM) | MIC [31]: 128 µg/mL; MIC [32]: 16 µg/mL; MIC [33]: 4 µg/mL; MIC [34]: 1 µg/mL; MIC [27]: 1 µg/mL (≈ 2.86 µM); MIC [28]: 4 µg/mL (≈ 11.4 µM); MIC [29]: 1 µg/mL (≈ 2.86 µM); MIC [30]: 1 µg/mL (≈ 2.86 µM); MIC [35]: 1 µg/mL; MIC [36]: 32 µg/mL (≈ 91.6 µM) |
